Experimental data: ChEMBL document CHEMBL1124963, “Antifolate and antibacterial activities of 5-substituted 2,4-diaminoquinazolines” (J Med Chem, 1990)

Assays:
[1] = Partition coefficient (logP); format: physicochemical; conditions: octanol/water
[2] = Dissociation constant was determined using UV method; format: physicochemical
Procedure, shortened: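 UV spectrophotometric method. Aqueous stock of compound in distilled water, diluted into 0.01 M NaOH (pH ~12) and 0.001 M HCl (pH ~3) to pick an analytical wavelength from the difference spectrum. Five to seven KH2PO4/borax buffers bracketing the estimated pKa, pH measured at 25 °C. Absorbance read in a 1.0-cm cell at 25.0 °C against buffer. Separate values averaged with SD to give the concentration pKa.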

Staphylococcus aureus = test: Antibacterial activity (10 e-6 log (1/MIC) towards Staphylococcus aureus; format: functional
Procedure, shortened: (§1)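 Two-fold serial dilution: each compound prepared as a series of solutions differing by a factor of two, each added to a fixed amount of previously prepared test culture, incubated at 37 °C overnight.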

Escherichia coli = test: Antibacterial activity (10 e-6 log (1/MIC) towards Escherichia coli; format: functional; procedure, shortened: as §1
[3] = Acute toxicity determined in mice by an LD50 test when administered perorally; format: organism-based; conditions: mouse, in vivo, po
[4] = Acute toxicity determined in mice by an LD50 test when administered intraperitoneally; format: organism-based; conditions: mouse, in vivo, ip
[5] = Acute toxicity determined in mice by an LD50 test when administered peritoneally; format: organism-based; conditions: mouse, in vivo, ip

Row | SMILES | logP [1] | pKa [2] | Log 1/MIC (Staphylococcus aureus) | Log 1/MIC (Escherichia coli) | LD50 [3] [mg/kg] | LD50 [4] [mg/kg] | LD50 [5] [mg/kg]
1 | CCSc1cccc2nc(N)nc(N)c12 | 2.27 | 7.87 | -0.1 | 2 | – | – | –
2 | Nc1nc(N)c2c(F)cccc2n1 | 1.19 | 7.44 | 1.4 | 1.7 | 489 | 100 | –
3 | Nc1nc(N)c2c(Cl)cccc2n1 | 1.72 | 7.22 | 1.2 | 2.1 | – | 100 | –
4 | Nc1nc(N)c2c(I)cccc2n1 | 2.12 | – | 0.4 | 1.7 | ~500 | – | –
5 | CSc1cccc2nc(N)nc(N)c12 | 1.81 | – | 0 | 2.2 | – | – | –
6 | Nc1nc(N)c2c(O)cccc2n1 | – | – | -0.7 | <-0.7 | – | – | –
7 | CCCNC(=O)c1cccc2nc(N)nc(N)c12 | 0.83 | – | <-0.6 | <-0.6 | – | – | –
8 | Cc1cccc2nc(N)nc(N)c12 | 1.26 | 8.19 | 0.5 | 1.7 | – | ~100 | –
9 | Nc1nc(N)c2c(S(=O)(=O)c3ccccc3)cccc2n1 | 2.14 | – | <-0.5 | <-0.5 | – | – | –
10 | Nc1nc(N)c2c(N3CCOCC3)cccc2n1 | 1.11 | – | -0.6 | -0.6 | – | – | –
11 | Nc1nc(N)c2c(N3CCCCC3)cccc2n1 | 2.66 | – | – | – | – | – | –
12 | Nc1nc(N)c2c([N+](=O)[O-])cccc2n1 | 1.19 | 6.24 | 0 | <0.5 | – | – | –
13 | CCCCCCOc1cccc2nc(N)nc(N)c12 | – | – | 1.1 | 0 | – | – | –
14 | COC(=O)c1cccc2nc(N)nc(N)c12 | – | – | -0.6 | -0.1 | – | 68 | –
15 | CCc1cccc2nc(N)nc(N)c12 | 1.69 | – | 0.6 | 2.6 | – | – | –
16 | Nc1ncnc2ccccc12 [4-AMINOQUINAZOLINE] | – | – | – | – | – | 205 | 584

Row | SMILES | logP [1] | pKa [2] | Log 1/MIC (Staphylococcus aureus) | Log 1/MIC (Escherichia coli) | LD50 [3] [mg/kg] | LD50 [4] [mg/kg] | LD50 [5] [mg/kg]
17 | CCOc1cccc2nc(N)nc(N)c12 | 1.69 | – | 0.2 | 1.7 | – | ~100 | –
18 | NC(=O)c1cccc2nc(N)nc(N)c12 | -0.33 | 7.22 | <-0.7 | -0.6 | – | – | –
19 | Nc1nc(N)c2c(OCc3ccccc3)cccc2n1 | 2.82 | – | 1 | 0.8 | – | – | –
20 | CCCSc1cccc2nc(N)nc(N)c12 | 2.85 | – | – | – | – | – | –
21 | CCCOc1cccc2nc(N)nc(N)c12 | 2.26 | – | 0.2 | 1.1 | – | – | –
22 | CN(C)c1cccc2nc(N)nc(N)c12 | 1.65 | – | -0.5 | -0.4 | – | – | –
23 | Nc1nc(N)c2c(Br)cccc2n1 | 1.91 | – | 1.5 | 2.2 | 271 | – | –
24 | Nc1nc(N)c2c(CCc3ccccc3)cccc2n1 | – | – | 1.3 | 1.3 | – | – | –
25 | CS(=O)(=O)c1cccc2nc(N)nc(N)c12 | 0.63 | – | <-0.6 | <-0.6 | – | – | –
26 | Nc1nc(N)c2c(N)cccc2n1 | 0.3 | – | <0.2 | 0.3 | – | – | –
27 | COc1cccc2nc(N)nc(N)c12 | 1.18 | 8.32 | 1 | 2.1 | ~500 | 137 | –
28 | CCCCOc1cccc2nc(N)nc(N)c12 | 2.81 | – | 0.4 | 0.6 | – | – | –
29 | Nc1nc(N)c2c(Sc3ccccc3)cccc2n1 | – | – | < -0.6 | < -0.6 | – | – | –
30 | Nc1nc(N)c2c(Oc3ccccc3)cccc2n1 | 2.78 | – | 0 | 0.2 | – | – | –
31 | Nc1nc(N)c2ccccc2n1 | 1.01 | 8.08 | 1.3 | 0.7 | – | – | –
32 | CC(C)Oc1cccc2nc(N)nc(N)c12 | 2.05 | – | -0.1 | 0.8 | – | – | –
